Laboratory results as given in ChEMBL document CHEMBL1926614, “Substituted thiazoles V. synthesis and antitumor activity of novel thiazolo[2,3-b]quinazoline and pyrido[4,3-d]thiazolo[3,2-a]pyrimidine analogues” (2012).

Tests used:
Format in all cases: functional
NCI-H23 = assay: Growth inhibition of human NCI-H23 cells at 10 uM after 48 hrs by coulter counting; details: NCI-H23, 48 h, read-out: GI
Method in brief: (§1)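 Single-dose primary screen across the full NCI 60-cell-line panel. Stocks were made in DMSO and diluted in PBS to a final DMSO below 1%. Cultures at 6 × 10⁴ cells/ml were run in duplicate wells alongside PBS/DMSO vehicle controls at 37 °C in humidified 5% CO₂. Data were expressed as percent growth of treated cells.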

MCF7 = assay: Growth inhibition of human MCF7 cells at 10 uM after 48 hrs by coulter counting; details: MCF7, 48 h, read-out: GI; method in brief: as §1
NCI-H460 = assay: Growth inhibition of human NCI-H460 cells at 10 uM after 48 hrs by coulter counting; details: NCI-H460, 48 h, read-out: GI; method in brief: as §1
NCI/ADR-RES = assay: Growth inhibition of human NCI/ADR-RES cells at 10 uM after 48 hrs by coulter counting; details: read-out: GI; method in brief: as §1
HCC 2998 = assay: Growth inhibition of human HCC2998 cells at 10 uM after 48 hrs by coulter counting; details: HCC 2998, 48 h, read-out: GI; method in brief: as §1
SNB-19 = assay: Growth inhibition of human SNB19 cells at 10 uM after 48 hrs by coulter counting; details: SNB-19, 48 h, read-out: GI; method in brief: as §1
SK-MEL-5 = assay: Growth inhibition of human SK-MEL-5 cells at 10 uM after 48 hrs by coulter counting; details: SK-MEL-5, 48 h, read-out: GI; method in brief: as §1
K562 = assay: Growth inhibition of human K562 cells at 10 uM after 48 hrs by coulter counting; details: K562, 48 h, read-out: GI; method in brief: as §1
DU-145 = assay: Growth inhibition of human DU145 cells at 10 uM after 48 hrs by coulter counting; details: DU-145, 48 h, read-out: GI; method in brief: as §1
KM12 = assay: Growth inhibition of human KM12 cells at 10 uM after 48 hrs by coulter counting; details: KM12, 48 h, read-out: GI; method in brief: as §1
T47D = assay: Growth inhibition of human T47D cells at 10 uM after 48 hrs by coulter counting; details: read-out: GI
Method in brief: (§2)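 Single-dose screen in the NCI 60 human tumor cell line panel (nine subpanels). Compounds dissolved in DMSO and diluted in phosphate buffered saline, keeping final DMSO below 1%. Added in duplicate wells to cells at 6 × 10⁴ cells/ml. Controls held PBS and DMSO at matching dilutions. Incubated at 37 °C, humidified, 5% CO₂. Reported as percent growth of treated cells.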

HCT-116 = assay: Growth inhibition of human HCT116 cells at 10 uM after 48 hrs by coulter counting; details: HCT-116, 48 h, read-out: GI; method in brief: as §1
NCI-H522 = assay: Growth inhibition of human NCI-H522 cells at 10 uM after 48 hrs by coulter counting; details: NCI-H522, 48 h, read-out: GI; method in brief: as §1
LOX IMVI = assay: Growth inhibition of human LOXIMVI cells at 10 uM after 48 hrs by coulter counting; details: read-out: GI; method in brief: as §1
UACC-62 = assay: Growth inhibition of human UACC62 cells at 10 uM after 48 hrs by coulter counting; details: UACC-62, 48 h, read-out: GI; method in brief: as §2
IGROV-1 = assay: Growth inhibition of human IGROV1 cells at 10 uM after 48 hrs by coulter counting; details: IGROV-1, 48 h, read-out: GI; method in brief: as §1
A549 = assay: Growth inhibition of human A549 cells at 10 uM after 48 hrs by coulter counting; details: A549, 48 h, read-out: GI; method in brief: as §1
SK-MEL-28 = assay: Growth inhibition of human SK-MEL-28 cells at 10 uM after 48 hrs by coulter counting; details: SK-MEL-28, 48 h, read-out: GI; method in brief: as §1
HL-60(TB) = assay: Growth inhibition of human HL-60(TB) cells at 10 uM after 48 hrs by coulter counting; details: HL-60, 48 h, read-out: GI
Method in brief: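 Test compound was dissolved in DMSO and diluted in phosphate-buffered saline to a final DMSO level below 1%. Dilutions were plated in duplicate with cell culture at 6 × 10⁴ cells/ml. Vehicle controls held PBS and DMSO at matching dilutions. Incubation was at 37 °C, humidified, under 5% CO₂. Data were reported as percent growth of treated cells.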

BT-549 = assay: Growth inhibition of human BT549 cells at 10 uM after 48 hrs by coulter counting; details: BT-549, 48 h, read-out: GI; method in brief: as §1
SF-295 = assay: Growth inhibition of human SF295 cells at 10 uM after 48 hrs by coulter counting; details: SF-295, 48 h, read-out: GI; method in brief: as §1
MDA-MB-435 = assay: Growth inhibition of human MDA-MB-435 cells at 10 uM after 48 hrs by coulter counting; details: MDA-MB-435, 48 h, read-out: GI; method in brief: as §1
ACHN = assay: Growth inhibition of human ACHN cells at 10 uM after 48 hrs by coulter counting; details: read-out: GI; method in brief: as §1
CCRF-CEM = assay: Growth inhibition of human CCRF-CEM cells at 10 uM after 48 hrs by coulter counting; details: read-out: GI; method in brief: as §1
HT-29 = assay: Growth inhibition of human HT-29 cells at 10 uM after 48 hrs by coulter counting; details: HT-29, 48 h, read-out: GI; method in brief: as §1
SF-268 = assay: Growth inhibition of human SF268 cells at 10 uM after 48 hrs by coulter counting; details: SF-268, 48 h, read-out: GI; method in brief: as §1
NCI-H226 = assay: Growth inhibition of human NCI-H226 cells at 10 uM after 48 hrs by coulter counting; details: NCI-H226, 48 h, read-out: GI; method in brief: as §1
UACC-257 = assay: Growth inhibition of human UACC257 cells at 10 uM after 48 hrs by coulter counting; details: UACC-257, 48 h, read-out: GI; method in brief: as §2
UO-31 = assay: Growth inhibition of human UO31 cells at 10 uM after 48 hrs by coulter counting; details: UO-31, 48 h, read-out: GI; method in brief: as §2
SNB-75 = assay: Growth inhibition of human SNB75 cells at 10 uM after 48 hrs by coulter counting; details: SNB-75, 48 h, read-out: GI; method in brief: as §1
CAKI-1 = assay: Growth inhibition of human Caki1 cells at 10 uM after 48 hrs by coulter counting; details: CAKI-1, 48 h, read-out: GI; method in brief: as §1
RPMI-8226 = assay: Growth inhibition of human RPMI8226 cells at 10 uM after 48 hrs by coulter counting; details: RPMI-8226, 48 h, read-out: GI; method in brief: as §1
MOLT-4 = assay: Growth inhibition of human MOLT4 cells at 10 uM after 48 hrs by coulter counting; details: MOLT-4, 48 h, read-out: GI; method in brief: as §1
OVCAR-4 = assay: Growth inhibition of human OVCAR4 cells at 10 uM after 48 hrs by coulter counting; details: OVCAR-4, 48 h, read-out: GI; method in brief: as §1
U-251 = assay: Growth inhibition of human U251 cells at 10 uM after 48 hrs by coulter counting; details: U-251, 48 h, read-out: GI; method in brief: as §2
EKVX = assay: Growth inhibition of human EKVX cells at 10 uM after 48 hrs by coulter counting; details: read-out: GI; method in brief: as §1
M14 = assay: Growth inhibition of human M14 cells at 10 uM after 48 hrs by coulter counting; details: M14, 48 h, read-out: GI; method in brief: as §1
A498 = assay: Growth inhibition of human A498 cells at 10 uM after 48 hrs by coulter counting; details: A498, 48 h, read-out: GI; method in brief: as §1
SK-MEL-2 = assay: Growth inhibition of human SK-MEL-2 cells at 10 uM after 48 hrs by coulter counting; details: SK-MEL-2, 48 h, read-out: GI; method in brief: as §1
[1] = Growth inhibition of human NCI-322M cells at 10 uM after 48 hrs by coulter counting; details: read-out: GI; method in brief: as §1
SF-539 = assay: Growth inhibition of human SF539 cells at 10 uM after 48 hrs by coulter counting; details: SF-539, 48 h, read-out: GI; method in brief: as §1

`COc1ccc(/C=C2\CCCC3=C2N=C2SC=C(C)N2C3c2ccc(OC)c(OC)c2)cc1OC` (stereo unspecified) showed an inhibition of growth at 10 µM (NCI-H23) greater than 10%, an inhibition of growth at 10 µM (MCF7) greater than 10% and an inhibition of growth at 10 µM (NCI-H460) greater than 10%. For the same molecule, the inhibition of growth at 10 µM (NCI/ADR-RES) was greater than 10%, the inhibition of growth at 10 µM (HCC 2998) was greater than 10% and the inhibition of growth at 10 µM (SNB-19) was greater than 10%. It also gave an inhibition of growth at 10 µM (SK-MEL-5) greater than 10%, an inhibition of growth at 10 µM (K562) greater than 10% and an inhibition of growth at 10 µM (DU-145) greater than 10%. The inhibition of growth at 10 µM (KM12) was greater than 10%, the inhibition of growth at 10 µM (T47D) was greater than 10% and the inhibition of growth at 10 µM (HCT-116) was greater than 10%. For the same molecule, the inhibition of growth at 10 µM (NCI-H522) was greater than 10%, the inhibition of growth at 10 µM (LOX IMVI) was greater than 10% and the inhibition of growth at 10 µM (UACC-62) was greater than 10%. The inhibition of growth at 10 µM (IGROV-1) was greater than 10%, the inhibition of growth at 10 µM (A549) was greater than 10% and the inhibition of growth at 10 µM (SK-MEL-28) was greater than 10%. It also gave an inhibition of growth at 10 µM (HL-60(TB)) greater than 10%, an inhibition of growth at 10 µM (BT-549) greater than 10% and an inhibition of growth at 10 µM (SF-295) greater than 10%. It also gave an inhibition of growth at 10 µM (MDA-MB-435) greater than 10%, an inhibition of growth at 10 µM (ACHN) greater than 10% and an inhibition of growth at 10 µM (CCRF-CEM) greater than 10%. The inhibition of growth at 10 µM (HT-29) was greater than 10%, the inhibition of growth at 10 µM (SF-268) was greater than 10% and the inhibition of growth at 10 µM (NCI-H226) was 10.5%. It also gave an inhibition of growth at 10 µM (UACC-257) greater than 10%, an inhibition of growth at 10 µM (UO-31) greater than 10% and an inhibition of growth at 10 µM (SNB-75) greater than 10%. It also gave an inhibition of growth at 10 µM (CAKI-1) greater than 10%, an inhibition of growth at 10 µM (RPMI-8226) greater than 10% and an inhibition of growth at 10 µM (MOLT-4) greater than 10%. The inhibition of growth at 10 µM (OVCAR-4) was greater than 10%, the inhibition of growth at 10 µM (U-251) was greater than 10% and the inhibition of growth at 10 µM (EKVX) was 11.4%. It also gave an inhibition of growth at 10 µM (M14) greater than 10%, an inhibition of growth at 10 µM (A498) greater than 10% and an inhibition of growth at 10 µM (SK-MEL-2) greater than 10%. The inhibition of growth at 10 µM [1] was greater than 10% and the inhibition of growth at 10 µM (SF-539) was greater than 10%.
